In ChEMBL document CHEMBL1240365, “Effects of ceftobiprole and oxacillin on mecA expression in methicillin-resistant Staphylococcus aureus clinical isolates” (2010):
≈ marks a conversion by molar mass, not a printed value.

Columns and labels:
Assay type in all cases: functional
Staphylococcus aureus [1] = assay: Induction of mecA gene expression in beta-lactamase positive SCCmec type 1 methicillin-resistant Staphylococcus aureus isolate 12192 at MIC after 1 hr by multiplex PCR method
Staphylococcus aureus [2] = assay: Induction of mecA gene expression in beta-lactamase positive SCCmec type 1 methicillin-resistant Staphylococcus aureus isolate 12575 at MIC after 1 hr by multiplex PCR method
Staphylococcus aureus [3] = assay: Induction of mecA gene expression in beta-lactamase positive SCCmec type 3 methicillin-resistant Staphylococcus aureus isolate 12597 at MIC after 1 hr by multiplex PCR method
Staphylococcus aureus [4] = assay: Induction of mecA gene expression in beta-lactamase positive SCCmec type 3 methicillin-resistant Staphylococcus aureus isolate 12617 at MIC after 1 hr by multiplex PCR method
Staphylococcus aureus [5] = assay: Induction of mecA gene expression in beta-lactamase positive SCCmec type 3 methicillin-resistant Staphylococcus aureus isolate 14567 at MIC after 1 hr by multiplex PCR method
Staphylococcus aureus [6] = assay: Induction of mecA gene expression in beta-lactamase positive SCCmec type 2 methicillin-resistant Staphylococcus aureus isolate 17256 at MIC after 1 hr by multiplex PCR method
Staphylococcus aureus [7] = assay: Induction of mecA gene expression in beta-lactamase positive SCCmec type nontypeable methicillin-resistant Staphylococcus aureus isolate 17329 at MIC after 1 hr by multiplex PCR method
Staphylococcus aureus [8] = assay: Induction of mecA gene expression in beta-lactamase positive SCCmec type 2 methicillin-resistant Staphylococcus aureus isolate 17357 at MIC after 1 hr by multiplex PCR method
Staphylococcus aureus [9] = assay: Antibacterial activity against beta-lactamase positive SCCmec type 2 methicillin-resistant Staphylococcus aureus isolate 11218 by broth microdilution method
How it was run: (§1)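 MIC by broth microdilution in cation-adjusted Mueller-Hinton broth per CLSI recommendations. The isolates were mecA-positive MRSA, SCCmec-typed mainly by multiplex PCR. Every isolate was beta-lactamase positive by whole-cell nitrocefin hydrolysis.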

Staphylococcus aureus [10] = assay: Antibacterial activity against beta-lactamase positive SCCmec type 2 methicillin-resistant Staphylococcus aureus isolate 11521 by broth microdilution method; how it was run: as §1
Staphylococcus aureus [11] = assay: Antibacterial activity against beta-lactamase positive SCCmec type 4a methicillin-resistant Staphylococcus aureus isolate 11617 by broth microdilution method; how it was run: as §1
Staphylococcus aureus [12] = assay: Antibacterial activity against beta-lactamase positive SCCmec type 4a methicillin-resistant Staphylococcus aureus isolate 12639 by broth microdilution method; how it was run: as §1
Staphylococcus aureus [13] = assay: Antibacterial activity against beta-lactamase positive SCCmec type 3 methicillin-resistant Staphylococcus aureus isolate 12662 by broth microdilution method; how it was run: as §1
Staphylococcus aureus [14] = assay: Antibacterial activity against beta-lactamase positive SCCmec type 5 methicillin-resistant Staphylococcus aureus isolate 12868 by broth microdilution method; how it was run: as §1
Staphylococcus aureus [15] = assay: Antibacterial activity against beta-lactamase positive SCCmec type 4a methicillin-resistant Staphylococcus aureus isolate 14145 by broth microdilution method; how it was run: as §1
Staphylococcus aureus [16] = assay: Antibacterial activity against beta-lactamase positive SCCmec type 4a methicillin-resistant Staphylococcus aureus isolate 14154 by broth microdilution method; how it was run: as §1
Staphylococcus aureus [17] = assay: Antibacterial activity against beta-lactamase positive SCCmec type 2 methicillin-resistant Staphylococcus aureus isolate 15855 by broth microdilution method; how it was run: as §1
Staphylococcus aureus [18] = assay: Antibacterial activity against beta-lactamase positive SCCmec type 1 methicillin-resistant Staphylococcus aureus isolate 11631 by broth microdilution method; how it was run: as §1
Staphylococcus aureus [19] = assay: Antibacterial activity against beta-lactamase positive SCCmec type 1 methicillin-resistant Staphylococcus aureus isolate 12192 by broth microdilution method; how it was run: as §1
Staphylococcus aureus [20] = assay: Antibacterial activity against beta-lactamase positive SCCmec type 1 methicillin-resistant Staphylococcus aureus isolate 12575 by broth microdilution method; how it was run: as §1
Staphylococcus aureus [21] = assay: Antibacterial activity against beta-lactamase positive SCCmec type 3 methicillin-resistant Staphylococcus aureus isolate 12597 by broth microdilution method; how it was run: as §1
Staphylococcus aureus [22] = assay: Antibacterial activity against beta-lactamase positive SCCmec type 3 methicillin-resistant Staphylococcus aureus isolate 12617 by broth microdilution method; how it was run: as §1
Staphylococcus aureus [23] = assay: Antibacterial activity against beta-lactamase positive SCCmec type 3 methicillin-resistant Staphylococcus aureus isolate 14567 by broth microdilution method; how it was run: as §1
Staphylococcus aureus [24] = assay: Antibacterial activity against beta-lactamase positive SCCmec type 2 methicillin-resistant Staphylococcus aureus isolate 17256 by broth microdilution method; how it was run: as §1
Staphylococcus aureus [25] = assay: Antibacterial activity against beta-lactamase positive SCCmec type nontypeable methicillin-resistant Staphylococcus aureus isolate 17329 by broth microdilution method; how it was run: as §1
Staphylococcus aureus [26] = assay: Antibacterial activity against beta-lactamase positive SCCmec type 2 methicillin-resistant Staphylococcus aureus isolate 17357 by broth microdilution method; how it was run: as §1
Staphylococcus aureus [27] = assay: Induction of mecA gene expression in beta-lactamase positive SCCmec type 2 methicillin-resistant Staphylococcus aureus isolate 11218 at MIC after 1 hr by multiplex PCR method
Staphylococcus aureus [28] = assay: Induction of mecA gene expression in beta-lactamase positive SCCmec type 2 methicillin-resistant Staphylococcus aureus isolate 11521 at MIC after 1 hr by multiplex PCR method
Staphylococcus aureus [29] = assay: Induction of mecA gene expression in beta-lactamase positive SCCmec type 4a methicillin-resistant Staphylococcus aureus isolate 11617 at MIC after 1 hr by multiplex PCR method
Staphylococcus aureus [30] = assay: Induction of mecA gene expression in beta-lactamase positive SCCmec type 4a methicillin-resistant Staphylococcus aureus isolate 12639 at MIC after 1 hr by multiplex PCR method
Staphylococcus aureus [31] = assay: Induction of mecA gene expression in beta-lactamase positive SCCmec type 3 methicillin-resistant Staphylococcus aureus isolate 12662 at MIC after 1 hr by multiplex PCR method
Staphylococcus aureus [32] = assay: Induction of mecA gene expression in beta-lactamase positive SCCmec type 5 methicillin-resistant Staphylococcus aureus isolate 12868 at MIC after 1 hr by multiplex PCR method
Staphylococcus aureus [33] = assay: Induction of mecA gene expression in beta-lactamase positive SCCmec type 4a methicillin-resistant Staphylococcus aureus isolate 14145 at MIC after 1 hr by multiplex PCR method
Staphylococcus aureus [34] = assay: Induction of mecA gene expression in beta-lactamase positive SCCmec type 4a methicillin-resistant Staphylococcus aureus isolate 14154 at MIC after 1 hr by multiplex PCR method
Staphylococcus aureus [35] = assay: Induction of mecA gene expression in beta-lactamase positive SCCmec type 2 methicillin-resistant Staphylococcus aureus isolate 15855 at MIC after 1 hr by multiplex PCR method
Staphylococcus aureus [36] = assay: Induction of mecA gene expression in beta-lactamase positive SCCmec type 1 methicillin-resistant Staphylococcus aureus isolate 11631 at MIC after 1 hr by multiplex PCR method

SMILES: Cc1onc(-c2ccccc2)c1C(=O)N[C@@H]1C(=O)N2[C@@H]1SC(C)(C)[C@@H]2C(=O)O [OXACILLIN]
- fold change (FC) (Staphylococcus aureus [1]): 41
- fold change (FC) (Staphylococcus aureus [2]): 69
- fold change (FC) (Staphylococcus aureus [3]): 31
- fold change (FC) (Staphylococcus aureus [4]): 50
- fold change (FC) (Staphylococcus aureus [5]): 27
- fold change (FC) (Staphylococcus aureus [6]): 4
- fold change (FC) (Staphylococcus aureus [7]): 50
- fold change (FC) (Staphylococcus aureus [8]): 15
- MIC (Staphylococcus aureus [9]): 32 µg/mL (≈ 79.7 µM)
- MIC (Staphylococcus aureus [10]): 256 µg/mL (≈ 638 µM)
- MIC (Staphylococcus aureus [11]): 8 µg/mL (≈ 19.9 µM)
- MIC (Staphylococcus aureus [12]): 64 µg/mL (≈ 159 µM)
- MIC (Staphylococcus aureus [13]): 256 µg/mL (≈ 638 µM)
- MIC (Staphylococcus aureus [14]): 4 µg/mL (≈ 9.96 µM)
- MIC (Staphylococcus aureus [15]): 16 µg/mL (≈ 39.9 µM)
- MIC (Staphylococcus aureus [16]): 16 µg/mL (≈ 39.9 µM)
- MIC (Staphylococcus aureus [17]): 256 µg/mL (≈ 638 µM)
- MIC (Staphylococcus aureus [18]): > 256 µg/mL
- MIC (Staphylococcus aureus [19]): > 256 µg/mL
- MIC (Staphylococcus aureus [20]): > 256 µg/mL
- MIC (Staphylococcus aureus [21]): > 256 µg/mL
- MIC (Staphylococcus aureus [22]): > 256 µg/mL
- MIC (Staphylococcus aureus [23]): 256 µg/mL (≈ 638 µM)
- MIC (Staphylococcus aureus [24]): 256 µg/mL (≈ 638 µM)
- MIC (Staphylococcus aureus [25]): 256 µg/mL (≈ 638 µM)
- MIC (Staphylococcus aureus [26]): > 256 µg/mL
- fold change (FC) (Staphylococcus aureus [27]): 3
- fold change (FC) (Staphylococcus aureus [28]): 13
- fold change (FC) (Staphylococcus aureus [29]): 5
- fold change (FC) (Staphylococcus aureus [30]): 2
- fold change (FC) (Staphylococcus aureus [31]): 18
- fold change (FC) (Staphylococcus aureus [32]): 2
- fold change (FC) (Staphylococcus aureus [33]): 5
- fold change (FC) (Staphylococcus aureus [34]): 6
- fold change (FC) (Staphylococcus aureus [35]): 25
- fold change (FC) (Staphylococcus aureus [36]): 66

SMILES: Nc1nc(/C(=N/O)C(=O)N[C@@H]2C(=O)N3C(C(=O)O)=C(/C=C4\CCN([C@@H]5CCNC5)C4=O)CS[C@H]23)ns1 [CEFTOBIPROLE]
- fold change (FC) (Staphylococcus aureus [1]): 53
- fold change (FC) (Staphylococcus aureus [2]): 52
- fold change (FC) (Staphylococcus aureus [3]): 24
- fold change (FC) (Staphylococcus aureus [4]): 38
- fold change (FC) (Staphylococcus aureus [5]): 27
- fold change (FC) (Staphylococcus aureus [6]): 3
- fold change (FC) (Staphylococcus aureus [7]): 4
- fold change (FC) (Staphylococcus aureus [8]): 3
- MIC (Staphylococcus aureus [9]): 0.5 µg/mL (≈ 0.935 µM)
- MIC (Staphylococcus aureus [10]): 0.5 µg/mL (≈ 0.935 µM)
- MIC (Staphylococcus aureus [11]): 0.5 µg/mL (≈ 0.935 µM)
- MIC (Staphylococcus aureus [12]): 0.5 µg/mL (≈ 0.935 µM)
- MIC (Staphylococcus aureus [13]): 0.5 µg/mL (≈ 0.935 µM)
- MIC (Staphylococcus aureus [14]): 0.5 µg/mL (≈ 0.935 µM)
- MIC (Staphylococcus aureus [15]): 1 µg/mL (≈ 1.87 µM)
- MIC (Staphylococcus aureus [16]): 1 µg/mL (≈ 1.87 µM)
- MIC (Staphylococcus aureus [17]): 1 µg/mL (≈ 1.87 µM)
- MIC (Staphylococcus aureus [18]): 2 µg/mL (≈ 3.74 µM)
- MIC (Staphylococcus aureus [19]): 2 µg/mL (≈ 3.74 µM)
- MIC (Staphylococcus aureus [20]): 2 µg/mL (≈ 3.74 µM)
- MIC (Staphylococcus aureus [21]): 2 µg/mL (≈ 3.74 µM)
- MIC (Staphylococcus aureus [22]): 2 µg/mL (≈ 3.74 µM)
- MIC (Staphylococcus aureus [23]): 2 µg/mL (≈ 3.74 µM)
- MIC (Staphylococcus aureus [24]): 4 µg/mL (≈ 7.48 µM)
- MIC (Staphylococcus aureus [25]): 4 µg/mL (≈ 7.48 µM)
- MIC (Staphylococcus aureus [26]): 4 µg/mL (≈ 7.48 µM)
- fold change (FC) (Staphylococcus aureus [27]): 3
- fold change (FC) (Staphylococcus aureus [28]): 49
- fold change (FC) (Staphylococcus aureus [29]): 30
- fold change (FC) (Staphylococcus aureus [30]): 5
- fold change (FC) (Staphylococcus aureus [31]): 22
- fold change (FC) (Staphylococcus aureus [32]): 20
- fold change (FC) (Staphylococcus aureus [33]): 14
- fold change (FC) (Staphylococcus aureus [34]): 20
- fold change (FC) (Staphylococcus aureus [35]): 57
- fold change (FC) (Staphylococcus aureus [36]): 65
